Results on 1 molecule are retold here after publication PMC4123212 (Chemistry & biology, 2014).

In test [1] the target is T1, Erk2^WT (Rattus norvegicus, UniProt P63086). The experiment in a line: Activation inhibition assay. In kind it is biochemical. Conditions: ELISA. In general terms: An ELISA detects its analyte on a solid surface through an enzyme-linked reagent.
In the next test the target is phospho-Erk2^DS2 (Rattus norvegicus, UniProt P63086, C164L/Q103A). The test can be described thus: Phosphatase inhibition: DUSP6-mediated dephosphorylation. In kind it is biochemical. Conditions: phospho-Erk2^DS2, relative to apo enzyme, ELISA.
Test [2] addresses GFP-tagged Erk2^WT in HEK293 cells (Rattus norvegicus, UniProt P63086). The experiment in a line: In-cell activation inhibition, EGF-stimulated HEK293 cells. Format: cell-based. Conditions: 2 at 100-1000 nM, SB203580 1000 nM, immunoblot. The procedure, abridged: (§1)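 Low-passage HEK293 transiently transfected with GFP-Erk2 plasmid, split next day into 96-well format, serum-starved 24 h. Test compound added for 1 h at 37 °C (final 1% DMSO), then human EGF 50 ng/mL for 5 min at 37 °C. DMSO controls with and without EGF. Cells lysed by boiling in SDS loading buffer; SDS-PAGE, immunoblot for GFP and ppErk.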
In general terms: Immunoblotting shows a protein as a band on a membrane.

The target in test [3] is T2, Erk2^DS1 (Rattus norvegicus, UniProt P63086, C164L/Q103T). The experiment in a line: Activation inhibition assay. Format: biochemical. The conditions noted are these: Erk2^DS1, PhosTag-acrylamide PAGE. The method in brief: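 This run uses the MOPS/MgCl2 activation setup (ATP 5 µM, 30 min compound preincubation at RT) but with tenfold more MEK2. Reactions were stopped in SDS loading buffer without EDTA. Erk2 phospho-forms were resolved by SDS-PAGE in gels containing 50 µM PhosTag-acrylamide and 100 µM MnCl2.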

Another test has as its target phospho-Erk2^WT (Rattus norvegicus, UniProt P63086). The test can be described thus: Phosphatase inhibition: DUSP6-mediated dephosphorylation. In kind it is biochemical. Conditions: ELISA.
Test [4] has as its target T1, Erk2^WT. The conditions noted are these: Ki values reported previously, ref Hari et al., 2013; cited from earlier work.
Another test has as its target Erk2^DS2 (Q103A/C164L) (Rattus norvegicus, UniProt P63086, C164L/Q103A). Conditions: ref Hari et al., 2013; cited from earlier work.
Test [5] has as its target T2, Erk2^DS1. The test can be described thus: Activation inhibition assay. Conditions: Erk2^DS1, ATP 5 µM, bis-phosphorylated Erk2 by ELISA. In kind it is biochemical. The method in brief: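 Erk2 variant preincubated 30 min at RT with ATP (5 µM) and titrated test compound (2% DMSO) in 50 mM MOPS pH 7.4, 10 mM MgCl2, 1 mM DTT, 0.001% Tween 20, 0.1 mg/mL BSA. MEK2 then added and incubated at RT; enzyme levels and times set by linearity. Quenched with 20 mM EDTA, plate-bound overnight at 4 °C, then anti-phospho-Erk2/HRP ELISA. EC50 from nonlinear regression; triplicates.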

For test [6], the target named is GFP-tagged Erk2^DS1 in HEK293 cells (Rattus norvegicus, UniProt P63086, C164L/Q103T). The experiment in a line: In-cell activation inhibition, EGF-stimulated HEK293 cells. In kind it is cell-based. Conditions: 2 at 100-1000 nM, SB203580 1000 nM, immunoblot. The procedure, abridged: as §1
Another test deals with Erk2^DS1 (Q103T/C164L). The conditions noted are these: ref Hari et al., 2013; cited from earlier work.
Test [7] deals with T1, Erk2^WT. The test can be described thus: DUSP6 activation inhibition. In kind it is biochemical. Conditions: inhibitor 5 µM, 4-MUP turnover. The procedure, abridged:
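DUSP6 (140 nM) added for 1 h at RT, then 4-MUP (250 µM). Fluorescence read at Ex/Em 355/460 nm after 2 h at RT; Erk2-free wells used as background.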

With `C[S+]([O-])c1ccc(-c2nc(-c3ccncc3)c(-c3ccc(F)cc3)[nH]2)cc1` (centres unmarked) [SB203580], the “Decrease in the amount of activation loop phosphorylated Erk2 (MEK2)” value on Erk2^WT [1] is recorded as “neither 2 nor SB203580 lead to a significant decrease”. At phospho-Erk2^DS2, the “Effect on DUSP6-mediated dephosphorylation of the TxY motif” value was “enhanced the phosphatase activity of DUSP6”. Moreover, the “Cellular Erk2 activation upon EGF stimulation” value is on record as “not affected” in test [2] and “had no effect” in [6]. For the same molecule, the “Formation of bis-phosphorylated Erk2 (MEK2)” value on Erk2^DS1 [3] is given as “comparable levels of bis-phosphorylation”. The “Effect on DUSP6-mediated dephosphorylation” value on phospho-Erk2^WT is reported as “none of the inhibitors affected”. The “Inhibition of wild type Erk2” value on Erk2^WT [4] is “very weakly inhibited”. For the same molecule, the “Sensitivity of drug sensitive Erk2 mutant to inhibitor” value at Erk2^DS2 (Q103A/C164L) and in the test with Erk2^DS1 (Q103T/C164L) was “highly sensitive” in each case. In addition, at Erk2^DS1 [5], the “Inhibition of dual phosphorylation of Erk2's activation loop by MEK2” value is recorded as “only a minimal effect”. For the same molecule, the “Effect on Erk2-mediated activation of DUSP6” value at Erk2^WT [7] is on record as “none of these ligands affected”.
